Data set [1] is described as follows: Modulation of gamma-secretase assessed as reduction in amyloid beta 42 level by cell based assay.
The nature of data set [2]: Modulation of gamma secretase in CHO-2B7 cells assessed as reduction in amyloid beta 40 level after 5 hrs by MSD ELISA. The class given is cell-based. To be noted: Cricetulus griseus, CHO-2B7, 5 h.
Data set [3] is described as follows: (§1) Metabolic stability in human liver microsomes assessed as compound remaining at 1 uM at 60 mins by LC/MS/MS analysis in absence of NADPH. The class given is ADME, Microsome. To be noted: liver microsomes, read-out: Stability. Summed up:
(§2)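 Human liver microsomes were run without NADPH as a qualitative read of susceptibility to enzymatic hydrolysis. The read-out was percent parent remaining at 60 min.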
Background: Liver microsomes are a subcellular fraction often used to study metabolism.

The nature of data set [4]: Modulation of gamma secretase in CHO-2B7 cells assessed as reduction in amyloid beta 42 level after 5 hrs by MSD ELISA. The class given is cell-based. To be noted: Cricetulus griseus, CHO-2B7, 5 h.
For data set [5], the system named is CHO-2B7. Nature of the data set: Modulation of gamma secretase in CHO-2B7 cells assessed as reduction in amyloid beta 40 level at 20 uM after 5 hrs by MSD ELISA. As to conditions: Cricetulus griseus. On the set-up: scale not given: the % may be the effect or the level left. The class given is cell-based.
The subject of data set [6] is CHO-2B7. Nature of the data set: Modulation of gamma secretase in CHO-2B7 cells assessed as reduction in amyloid beta 42 level at 20 uM after 5 hrs by MSD ELISA. To be noted: Cricetulus griseus. On the set-up: scale not given: the % may be the effect or the level left. The class given is cell-based. (In general: ELISA stands for enzyme-linked immunosorbent assay.)
Data set [7] is described as follows: Metabolic stability in human liver microsomes assessed as compound remaining at 1 uM at 60 mins by LC/MS/MS analysis in presence of NADPH. The class given is ADME, Microsome. As to conditions: read-out: Stability.
A short description of data set [8]: Ratio of drug uptake in brain to plasma in CD1 mouse at 1 mg/kg, iv at 6 hrs. As to conditions: brain and plasma.
A short description of data set [9]: Drug uptake in CD1 mouse brain at 1 mg/kg, iv at 6 hrs.
Data set [10] can be described thus: Plasma concentration in CD1 mouse at 1 mg/kg, iv at 6 hrs.
In data set [11] the test system is Liver microsomes. Nature of the data set: Metabolic stability in human liver microsomes at 1 uM after 60 mins by LC/MS/MS analysis. As to conditions: 1 h.
Data set [12] relates to Liver microsomes. The data set is described as §1. The class given is ADME, Microsome. As to conditions: microsomes, 1 h, 1 µM. Summed up:
as §2

For `CC(=O)O[C@@H]([C@H]1C[C@@H](C)[C@H]2[C@H](O1)[C@H](O)[C@@]1(C)[C@@H]3CC[C@H]4C(C)(C)[C@@H](OC(=O)NC5CNC5)CC[C@@]45C[C@@]35CC[C@]21C)C(C)(C)O`, the values for the IC50 in [1], in data set [2] and in [4] were 47 nM, 15000 nM and 47 nM, respectively. Besides, in data set [3], the remaining at 1 h, 1 µM was 21%.
As to `CC(=O)OC[C@H]1C[C@@H](C)[C@H]2[C@H](O1)[C@H](O)[C@@]1(C)[C@@H]3CC[C@H]4C(C)(C)[C@@H](O[C@H]5CN(C6COC6)CCO5)CC[C@@]45C[C@@]35CC[C@]21C`, the Activity with CHO-2B7 [5] and in the data set with CHO-2B7 [6] was 0% throughout. Also, the remaining at 1 h, 1 µM in [3] turned out to be 0%.
Regarding `C[C@@H]1C[C@H]([C@H](OC(=O)N(C)C)C(C)(C)O)O[C@H]2[C@H]1[C@@]1(C)CC[C@@]34C[C@@]35CC[C@H](O)C(C)(C)[C@@H]5CC[C@H]4[C@]1(C)[C@H]2O`, the Activity in the data set with CHO-2B7 [6] is 53%. For the same molecule, the remaining at 1 h, 1 µM in data set [3] turned out to be 115%.
Consider `CC(=O)O[C@@H]([C@H]1C[C@@H](C)[C@H]2[C@H](O1)[C@H](O)[C@@]1(C)[C@@H]3CC[C@H]4C(C)(C)[C@@H](O[C@H]5CNCCO5)CC[C@@]45C[C@@]35CC[C@]21C)C(C)(C)O`, for which the results for the IC50 in data set [2] and in data set [4] were 2200 nM and 70 nM, respectively. In addition, the remaining at 1 h, 1 µM came to 3% in data set [7] and 7% in data set [3].
With `CC(=O)O[C@@H]([C@H]1C[C@@H](C)[C@H]2[C@H](O1)[C@H](O)[C@@]1(C)[C@@H]3CC[C@H]4C(C)(C)[C@@H](O[C@@H]5OC[C@@H](O)[C@H](O)[C@H]5O)CC[C@@]45C[C@@]35CC[C@]21C)C(C)(C)O`, the IC50 in [1] is 60 nM.
Regarding `C[C@@H]1C[C@H]([C@H](O)C(C)(C)O)O[C@H]2[C@H]1[C@@]1(C)CC[C@@]34C[C@@]35CC[C@H](O[C@H]3CNCCO3)C(C)(C)[C@@H]5CC[C@H]4[C@]1(C)[C@H]2O`, the remaining at 1 h, 1 µM was 40% in [7] and 112% in data set [3]. Besides, the IC50 in data set [4] worked out at 1600 nM.
For the molecule `CCO[C@@H]([C@H]1C[C@@H](C)[C@H]2[C@H](O1)[C@H](O)[C@@]1(C)[C@@H]3CC[C@H]4C(C)(C)[C@@H](OC(=O)N(C)C5CN(C)C5)CC[C@@]45C[C@@]35CC[C@]21C)C(C)(C)O`, the partition ratio (Kp) at 6 h in [8] was 0.1. The values for the concentration at 6 h in data set [9] and in [10] were 56 nM and 566 nM, respectively. In addition, the Stability result in the data set on Liver microsomes [11] was “Stable”. Further, the IC50 in [2] was found to be 4300 nM; in data set [4], 61 nM.
For the molecule `CC(C)[C@@H](OC(=O)N(C)C)[C@H]1C[C@@H](C)[C@H]2[C@H](O1)[C@H](O)[C@@]1(C)[C@@H]3CC[C@H]4C(C)(C)[C@@H](OC(=O)N5CCC5)CC[C@@]45C[C@@]35CC[C@]21C`, the Activity in the data set with CHO-2B7 [5] and in the data set with CHO-2B7 [6] was 0% in each case. Further, the Stability in the data set on Liver microsomes [12] was 127%.
In the case of `C[C@@H]1C[C@H]([C@H](O)C(C)(C)O)O[C@H]2[C@H]1[C@@]1(C)CC[C@@]34C[C@@]35CC[C@H](O[C@H]3CN(C6COC6)CCO3)C(C)(C)[C@@H]5CC[C@H]4[C@]1(C)[C@H]2O`, the figures for the remaining at 1 h, 1 µM in [7] and in [3] were 81% and 107%, respectively. Moreover, in data set [4], the IC50 was at least 20000 nM.
For the molecule `CC(C)[C@@H](OC(=O)N1CCC1)[C@H]1C[C@@H](C)[C@H]2[C@H](O1)[C@H](O)[C@@]1(C)[C@@H]3CC[C@H]4C(C)(C)[C@@H](OC(=O)N5CCN(C)CC5)CC[C@@]45C[C@@]35CC[C@]21C`, the Kp at 6 h in data set [8] is 0.03. Besides, the concentration at 6 h came to 14 nM in data set [9] and 450 nM in [10]. Besides, in the data set with Liver microsomes [11], the Stability entry is on record as “Stable”. The IC50 in data set [2] was 8200 nM; in data set [4] it was 170 nM.
Take `CC(C)[C@@H](OC(N)=O)[C@H]1C[C@@H](C)[C@H]2[C@H](O1)[C@H](O)[C@@]1(C)[C@@H]3CC[C@H]4C(C)(C)[C@@H](OC(=O)N5CCC5)CC[C@@]45C[C@@]35CC[C@]21C`: the results for the Activity in the data set with CHO-2B7 [5] and in the data set with CHO-2B7 [6] were 15% and 40%, respectively. The remaining at 1 h, 1 µM in [3] amounted to 106%.
`C[C@@H]1C[C@H]([C@H](O)C(C)(C)O)O[C@H]2[C@H]1[C@@]1(C)CC[C@@]34C[C@@]35CC[C@H](O[C@H]3CN(C(=O)C6(C)COC6)CCO3)C(C)(C)[C@@H]5CC[C@H]4[C@]1(C)[C@H]2O`: the Activity in the data set on CHO-2B7 [6] was found to be 50%. Further, the IC50 in data set [4] came out at 70 nM.
Regarding `CCO[C@@H]([C@H]1C[C@@H](C)[C@H]2[C@H](O1)[C@H](O)[C@@]1(C)[C@@H]3CC[C@H]4C(C)(C)[C@@H](OC(=O)N5CCN(CCOC)CC5)CC[C@@]45C[C@@]35CC[C@]21C)C(C)(C)O`, the Kp at 6 h in data set [8] amounted to 0.03. For the same molecule, the concentration at 6 h in [9] amounted to 8 nM; in data set [10], 261 nM. Besides, in the data set on Liver microsomes [11], the Stability result is reported as “Stable”. In addition, the Activity with CHO-2B7 [5] was 51%. Also, the IC50 in [4] worked out at 320 nM.
Take `CNC(=O)O[C@@H]([C@H]1C[C@@H](C)[C@H]2[C@H](O1)[C@H](O)[C@@]1(C)[C@@H]3CC[C@H]4C(C)(C)[C@@H](O)CC[C@@]45C[C@@]35CC[C@]21C)C(C)(C)O`: in the data set with CHO-2B7 [6], the Activity worked out at 27%. The remaining at 1 h, 1 µM in [3] stood at 96%.
Take `CC(=O)O[C@@H]([C@H]1C[C@@H](C)[C@H]2[C@H](O1)[C@H](O)[C@@]1(C)[C@@H]3CC[C@H]4C(C)(C)[C@@H](O[C@H]5CN([C@H]6CCNC6=O)CCO5)CC[C@@]45C[C@@]35CC[C@]21C)C(C)(C)O`: the remaining at 1 h, 1 µM in [7] came out at 63%; in data set [3], 3%. For the same molecule, the IC50 in data set [4] is 170 nM.
Take `CCO[C@@H]([C@H]1C[C@@H](C)[C@H]2[C@H](O1)[C@H](O)[C@@]1(C)[C@@H]3CC[C@H]4C(C)(C)[C@@H](O[C@H]5CN(C)CCO5)CC[C@@]45C[C@@]35CC[C@]21C)C(C)(C)O`: the Kp at 6 h in data set [8] was 0.76. The concentration at 6 h in data set [9] was 16 nM; in [10], 21 nM. Moreover, the Stability entry in the data set on Liver microsomes [11] is “Stable”. Further, the IC50 turned out to be 4500 nM in [2] and 250 nM in data set [4].
With `CC(=O)O[C@@H]([C@H]1C[C@@H](C)[C@H]2[C@H](O1)[C@H](O)[C@@]1(C)[C@@H]3CC[C@H]4C(C)(C)[C@@H](O[C@H]5CN(C6COC6)CCO5)CC[C@@]45C[C@@]35CC[C@]21C)C(C)(C)O`, the Activity with CHO-2B7 [5] is 35%. Besides, the remaining at 1 h, 1 µM in data set [7] and in data set [3] was 1% each time. In addition, the IC50 in data set [4] was 170 nM.
As to `CCO[C@@H]([C@H]1C[C@@H](C)[C@H]2[C@H](O1)[C@H](O)[C@@]1(C)[C@@H]3CC[C@H]4C(C)(C)[C@@H](OC(=O)N5CCN(C)CC5)CC[C@@]45C[C@@]35CC[C@]21C)C(C)(C)O`, the Kp at 6 h in data set [8] came to 0.13. Also, the concentration at 6 h in [9] is 12 nM; in data set [10] it was 95 nM. For the same molecule, the Stability entry in the data set on Liver microsomes [11] was “Stable”. In addition, the IC50 came out at 5000 nM in data set [2] and 68 nM in data set [4].

In general, IC50 refers to the point on the concentration scale where inhibition reaches its midpoint. The Kp is the ratio of the level in a tissue or fluid to that in plasma or blood.

The record behind these values is ChEMBL document CHEMBL2203235, “Optimization of a natural product-based class of γ-secretase modulators” (J Med Chem, 2012).
